# ChEMBL document CHEMBL4364256, “Design, synthesis and biological evaluation of antimicrobial diarylimine and -amine compounds targeting the interaction between the bacterial NusB and NusE proteins” (Eur J Med Chem, 2019)
# The source made the active and inactive calls. The rule behind the calls is not given here.
# Legend:
# Staphylococcus aureus [1] = experiment: Antimicrobial activity against CA-methicillin-resistant Staphylococcus aureus W45 ST59 incubated for 20 hrs by microdilution method; settings: W45 ST59, 20 h
# Enterococcus faecium = experiment: Antimicrobial activity against Enterococcus faecium ATCC 19433 incubated for 20 hrs by microdilution method; assay type: functional; settings: ATCC 19433, 20 h
# Method in brief: (§1)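 Broth microdilution MIC testing done following CLSI guidelines.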
# Staphylococcus aureus [2] = experiment: Antimicrobial activity against CA-methicillin-resistant Staphylococcus aureus W48 ST217 incubated for 20 hrs by microdilution method; settings: W48 ST217, 20 h
# Bacillus subtilis = experiment: Inhibition of N-terminal LgBiT-fused Bacillus subtilis NusB expressed in Escherichia coli BL21(DE3)pLysS interaction with C- terminal SmBiT-fused Bacillus subtilis NusE expressed in Escherichia coli BL21(DE3)pLysS at 100 uM preincubated for 10 mins followed by NusE addition and measured after 10 mins by nano-glo luciferase assay relative to control
# Method in brief: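 NusB and NusE were mixed 1:1 at 1 µM in PBS, with compound at 100 µM. The read-out was percent inhibition of the NusB-NusE interaction.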
# Pseudomonas aeruginosa = experiment: Antimicrobial activity against Pseudomonas aeruginosa ATCC 27853 incubated for 20 hrs by microdilution method; assay type: functional; settings: ATCC 27853, 20 h; method in brief: as §1
# [3] = system: Enterococcus casseliflavus; experiment: Antimicrobial activity against Enterococcus casseliflavus ATCC 25788 incubated for 20 hrs by microdilution method; assay type: functional; settings: ATCC 25788, 20 h; method in brief: as §1
# Staphylococcus aureus [4] = experiment: Antimicrobial activity against CA-methicillin-resistant Staphylococcus aureus W4 ST338 incubated for 20 hrs by microdilution method; assay type: functional; settings: W4 ST338, 20 h
# Method in brief: (§2)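 MIC determined by microdilution following Clinical & Laboratory Standards Institute (CLSI) guidelines, read in µg/mL, against a panel of hospital- and community-acquired MRSA strains.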
# Streptococcus agalactiae = experiment: Antimicrobial activity against Streptococcus agalactiae ATCC 12386 incubated for 20 hrs by microdilution method; assay type: functional; settings: ATCC 12386, 20 h; method in brief: as §1
# Streptococcus pyogenes = experiment: Antimicrobial activity against Streptococcus pyogenes ATCC 19615 incubated for 20 hrs by microdilution method; assay type: functional; settings: ATCC 19615, 20 h; method in brief: as §1
# Staphylococcus aureus [5] = experiment: Antimicrobial activity against Staphylococcus aureus ST22 11B086169 incubated for 20 hrs by microdilution method; assay type: functional; settings: ST22 11B086169, 20 h; method in brief: as §2
# Staphylococcus aureus [6] = experiment: Antimicrobial activity against Staphylococcus aureus USA300/ST8 incubated for 20 hrs by microdilution method; settings: USA300 ST8, 20 h
# Streptococcus pneumoniae = experiment: Antimicrobial activity against Streptococcus pneumoniae ATCC 49619 incubated for 20 hrs by microdilution method; assay type: functional; settings: ATCC 49619, 20 h; method in brief: as §1
# Staphylococcus aureus [7] = experiment: Antimicrobial activity against Staphylococcus aureus HA W231 ST45 incubated for 20 hrs by microdilution method; assay type: functional; settings: HA W231 ST45, 20 h; method in brief: as §2
# Acinetobacter baumannii = experiment: Antimicrobial activity against Acinetobacter baumannii ATCC 19606 incubated for 20 hrs by microdilution method; assay type: functional; settings: ATCC 19606 = CIP 70.34 = JCM 6841, 20 h; method in brief: as §1
# Staphylococcus aureus [8] = experiment: Antimicrobial activity against Staphylococcus aureus HA W235 ST5 incubated for 20 hrs by microdilution method; assay type: functional; settings: HA W235 ST5, 20 h; method in brief: as §2
# [9] = microbe, parasite or virus in culture; settings: Enterobacter cloacae, ATCC 13047, 20 h
# Staphylococcus aureus [10] = experiment: Antimicrobial activity against Staphylococcus aureus ATCC BAA44 incubated for 20 hrs by microdilution method; assay type: functional; settings: ATCC BAA44, 20 h; method in brief: as §2
# Staphylococcus aureus [11] = experiment: Antimicrobial activity against Staphylococcus aureus ST239 incubated for 20 hrs by microdilution method; assay type: functional; settings: CN79, 20 h; method in brief: as §2
# [12] = Antimicrobial activity against Staphylococcus saprophyticus ATCC 15305 incubated for 20 hrs by microdilution method; assay type: functional, Staphylococcus saprophyticus subsp. saprophyticus; settings: ATCC 15305, 20 h; method in brief: as §1
# Staphylococcus aureus [13] = experiment: Antimicrobial activity against CA-methicillin-resistant Staphylococcus aureus W46 ST59 incubated for 20 hrs by microdilution method; settings: W46 ST59, 20 h
# Staphylococcus aureus [14] = experiment: microbe, parasite or virus in culture; settings: ATCC 29213, 20 h
# Staphylococcus aureus [15] = experiment: Antimicrobial activity against Staphylococcus aureus ATCC BAA43 incubated for 20 hrs by microdilution method; assay type: functional; settings: ATCC BAA43, 20 h; method in brief: as §2
# [16] = Cytotoxicity against human HaCaT cells assessed as reduction in cell viability after 48 to 72 hrs by MTT assay; assay type: cell-based
# [17] = Therapeutic index, ratio of CC50 for human A549 cells to 1/2 times MIC for Staphylococcus aureus ATCC 25923; assay type: toxicity; settings: read-out: TI
# [18] = Cytotoxicity against human A549 cells assessed as reduction in cell viability after 48 to 72 hrs by MTT assay; assay type: cell-based
# [19] = Therapeutic index, ratio of CC50 for human HaCaT cells to 1/2 times MIC for Staphylococcus aureus ATCC 25923; assay type: toxicity; settings: read-out: TI
# Staphylococcus aureus [20] = experiment: microbe, parasite or virus in culture; settings: ATCC 25923, 20 h
# Staphylococcus aureus [21] = experiment: Antimicrobial activity against CA-methicillin-resistant Staphylococcus aureus W47 ST30 incubated for 20 hrs by microdilution method; assay type: functional; settings: W47 ST30, 20 h; method in brief: as §2
# [22] = system: Staphylococcus epidermidis; experiment: Antimicrobial activity against Staphylococcus epidermidis ATCC 12228 incubated for 20 hrs by microdilution method; assay type: functional; settings: ATCC 12228, 20 h; method in brief: as §1
# Bacteria = experiment: Binding affinity to bacterial NusB assessed as change in chiral structure at 2 ug/ml by circular dichroism spectroscopic analysis
# Method in brief: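 Circular dichroism spectra were recorded on NusB at 2.0 µg/mL in neutral phosphate buffer, alone and after mixing with compound at a 1:1 ratio. Binding was read as a change in the spectrum.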
compound,measurement,setting,value
CC(C)(C)c1cccc(NCc2cc([N+](=O)[O-])ccc2O)c1,MIC,Staphylococcus aureus [1],8 µg/mL
same,MIC,Enterococcus faecium,32 µg/mL
same,MIC,Staphylococcus aureus [2],4 µg/mL
same,inhibition,Bacillus subtilis,39.5%
same,MIC,Pseudomonas aeruginosa,> 256 µg/mL
same,MIC,[3],32 µg/mL
same,MIC,Staphylococcus aureus [4],4 µg/mL
same,MIC,Streptococcus agalactiae,16 µg/mL
same,MIC,Streptococcus pyogenes,16 µg/mL
same,MIC,Staphylococcus aureus [5],8 µg/mL
same,MIC,Staphylococcus aureus [6],8 µg/mL
same,MIC,Streptococcus pneumoniae,8 µg/mL
same,MIC,Staphylococcus aureus [7],8 µg/mL
same,MIC,Acinetobacter baumannii,> 256 µg/mL
same,MIC,Staphylococcus aureus [8],4 µg/mL
same,MIC,[9],> 256 µg/mL
same,MIC,Staphylococcus aureus [10],8 µg/mL
same,MIC,Staphylococcus aureus [11],8 µg/mL
same,MIC,[12],1 µg/mL
same,MIC,Staphylococcus aureus [13],8 µg/mL
same,MIC,Staphylococcus aureus [14],4 µg/mL
same,MIC,Staphylococcus aureus [15],2 µg/mL
same,CC50,[16],20.2 µM
same,selectivity ratio,[17],6
same,CC50,[18],18.3 µM
same,selectivity ratio,[19],6
same,MIC,Staphylococcus aureus [20],2 µg/mL
same,MIC,Staphylococcus aureus [21],4 µg/mL
same,MIC,[22],16 µg/mL
CC(C)(C)c1ccccc1/N=C/c1cc([N+](=O)[O-])ccc1O,MIC,Enterococcus faecium,> 256 µg/mL
same,inhibition,Bacillus subtilis,16.8%
same,MIC,Pseudomonas aeruginosa,> 256 µg/mL
same,Activity,Bacteria,Active
same,MIC,Streptococcus pneumoniae,64 µg/mL
same,MIC,Acinetobacter baumannii,> 256 µg/mL
same,MIC,[9],> 256 µg/mL
same,MIC,Staphylococcus aureus [14],16 µg/mL
same,MIC,Staphylococcus aureus [20],4 µg/mL
